ChEMBL document CHEMBL1152850, “Efficient inhibition of the Alzheimer's disease beta-secretase by membrane targeting” (Science, 2008)
One block for each compound: values may come before it. Active and inactive are the calls of the source. No cut-off for these calls is given here. Square brackets hold non-standard residues; d marks the D form. Peptide text beside a SMILES is read from it. * marks the point of attachment. Piperazinyl(4-RhodamineB) = CCN(CC)c1ccc2c(-c3ccccc3C(=O)N3CCN(*)CC3)c3ccc(=[N+](CC)CC)cc-3oc2c1; X4 = CC(C)CCC[C@@H](C)[C@H]1CC[C@H]2[C@@H]3CC[C@H]4C[C@@H](OCC(=O)*)CC[C@]4(C)[C@H]3CC[C@]12C; X1 = CC(C)CCC[C@@H](C)[C@H]1CC[C@H]2[C@@H]3CCC4C[C@@H](O*)CC[C@]4(C)[C@H]3CC[C@]12C; Sta = CC(C)C[C@H](N)[C@@H](O)CC(=O)O; PEG4 = NCCOCCOCCOCCOCCC(=O)O; PEG3 = NCCOCCOCCOCCC(=O)O; X3 = CCCCCCCCCCCCCCCCO*; X2 = CCCCCCCCCCCCCCO*; βAla = NCCC(=O)O

Legend:
[1] = molecular target: Beta-secretase 1 (Homo sapiens) (UniProt P56817); test: Inhibition of BACE1 mediated APP cleavage in human HeLa cells expressing swAPP at 200 nM by electrochemiluminescence assay; assay type: cell-based
[2] = molecular target: Beta-secretase 1 (Mus musculus) (UniProt P56818); test: Inhibition of BACE1 mediated APP cleavage in mouse N2a cells expressing swAPP by electrochemiluminescence assay; assay type: cell-based
[3] = molecular target: Beta-secretase 1 (Homo sapiens) (UniProt P56817); test: Inhibition of BACE1 mediated APP cleavage in human HeLa cells expressing swAPP assessed as amyloid beta production at 2 uM after 4 hrs by immunoblot; assay type: cell-based
[4] = tested on: Mus musculus; test: Reduction in amyloid beta production in transgenic swAPP/PSDE9 mouse expressing APP KM670/671NL mutant and presenilin-1 […] at 10 mM dosed stereotaxically into hippocampus after 4 hrs; assay type: functional, organism-based
Procedure, shortened: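 APPsw/PSΔE9 transgenic mice given a stereotaxic injection into the hippocampus, with DMSO as solvent control; hippocampal Aβ measured 4 hours later. Means ± SD, Student t test.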

[5] = molecular target: Beta-secretase 1 (Homo sapiens) (UniProt P56817); test: Inhibition of BACE1 mediated APP cleavage in human HeLa cells expressing swAPP at 2 uM after 4 hrs by immunoblot; assay type: cell-based
[6] = tested on: Drosophila; test: Reduction on lethality of Drosophila UAS-APP/UAS-APP; UAS-BACE523/UAS-BACE523 flies expressing BACE mutant assessed as increase in survival by measuring eclosion numbers 4 mM dosed in diet; assay type: functional, organism-based
[7] = tested on: HeLa; test: Increase in alpha secretase mediated APP cleavage in human HeLa cells expressing swAPP at 2 uM after 4 hrs by immunoblot; assay type: cell-based
[8] = tested on: HeLa; test: Increase in alpha secretase mediated APP cleavage in human HeLa cells expressing swAPP assessed as alpha cleaved ectodomain of APP at 200 nM by electrochemiluminescence assay; assay type: cell-based
[9] = molecular target: Beta-secretase 1 (Homo sapiens) (UniProt P56817); test: Inhibition of BACE1 mediated APP cleavage in human HeLa cells expressing swAPP assessed as beta cleaved ectodomain of APP level using rhodamine-labeled compound at 0.1 mM; assay type: cell-based
Procedure, shortened: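 HeLa-swAPP cells treated with a range of concentrations of the sterol-linked inhibitor; β-cleaved ectodomain detected by immunostaining and imaging, nuclei counterstained with DAPI.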

[10] = molecular target: Beta-secretase 1 (Homo sapiens) (UniProt P56817); test: Inhibition of BACE1 mediated APP cleavage in human HeLa cells expressing swAPP assessed as amyloid beta production using rhodamine-labeled compound at 2 uM; assay type: cell-based
Procedure, shortened: (§1)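 Rhodamine-labeled inhibitors at 2 μM on HeLa-swAPP cells; medium analyzed by ECL for sAPPβ and Aβ40, with viability (percent survival). Means ± SD, representative of three independent experiments.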

[11] = tested on: Drosophila; test: Reduction on lethality of Drosophila w:actin-GAL4/Cyo;UASDPsn/Tm3 flies expressing presenilin mutant assessed as increase in survival by measuring eclosion numbers 4 mM dosed in diet; assay type: functional, organism-based
[12] = molecular target: Beta-secretase 1 (Homo sapiens) (UniProt P56817); test: Inhibition of BACE1 mediated APP cleavage in human HeLa cells expressing swAPP assessed as as beta cleaved ectodomain of APP level using rhodamine-labeled compound at 2 uM; assay type: cell-based; procedure, shortened: as §1
[13] = molecular target: Beta-secretase 1 (Homo sapiens) (UniProt P56817); test: Inhibition of BACE1 mediated APP cleavage in human HeLa cells expressing swAPP assessed as as beta cleaved ectodomain of APP level; assay type: cell-based
[14] = molecular target: Beta-secretase 1 (Homo sapiens) (UniProt P56817); test: Inhibition of BACE1 ectodomain relative to control
[15] = molecular target: Beta-secretase 1 (Homo sapiens) (UniProt P56817); test: Inhibition of BACE1 mediated APP cleavage in human HeLa cells expressing swAPP at 200 nM after 4 hrs; assay type: cell-based
Procedure, shortened: (§2)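 HeLa-swAPP cells incubated with compounds at 20 nM or 200 nM for 4 hours; harvested medium assayed for sAPPβ and expressed as percent inhibition of β cleavage, mean ± SD.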

[16] = molecular target: Beta-secretase 1 (Homo sapiens) (UniProt P56817); test: Inhibition of BACE1 mediated APP cleavage in human HeLa cells expressing swAPP at 20 nM after 4 hrs; assay type: cell-based; procedure, shortened: as §2

Sequence of Beta-secretase 1 (Homo sapiens) (P56817 whole entry, the tested form may be a part): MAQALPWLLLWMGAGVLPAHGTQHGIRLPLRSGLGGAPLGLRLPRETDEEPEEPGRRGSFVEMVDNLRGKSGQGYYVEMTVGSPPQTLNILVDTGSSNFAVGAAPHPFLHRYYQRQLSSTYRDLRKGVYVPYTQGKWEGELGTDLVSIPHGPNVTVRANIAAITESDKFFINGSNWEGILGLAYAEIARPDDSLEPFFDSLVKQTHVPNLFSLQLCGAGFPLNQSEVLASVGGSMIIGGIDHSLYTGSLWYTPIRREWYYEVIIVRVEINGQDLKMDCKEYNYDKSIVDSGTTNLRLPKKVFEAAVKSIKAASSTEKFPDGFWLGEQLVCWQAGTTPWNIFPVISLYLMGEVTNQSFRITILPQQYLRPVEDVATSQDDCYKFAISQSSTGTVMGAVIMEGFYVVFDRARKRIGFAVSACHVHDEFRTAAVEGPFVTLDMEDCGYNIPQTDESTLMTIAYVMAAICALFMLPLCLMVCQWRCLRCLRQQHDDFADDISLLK
Sequence of Beta-secretase 1 (Mus musculus) (P56818 whole entry): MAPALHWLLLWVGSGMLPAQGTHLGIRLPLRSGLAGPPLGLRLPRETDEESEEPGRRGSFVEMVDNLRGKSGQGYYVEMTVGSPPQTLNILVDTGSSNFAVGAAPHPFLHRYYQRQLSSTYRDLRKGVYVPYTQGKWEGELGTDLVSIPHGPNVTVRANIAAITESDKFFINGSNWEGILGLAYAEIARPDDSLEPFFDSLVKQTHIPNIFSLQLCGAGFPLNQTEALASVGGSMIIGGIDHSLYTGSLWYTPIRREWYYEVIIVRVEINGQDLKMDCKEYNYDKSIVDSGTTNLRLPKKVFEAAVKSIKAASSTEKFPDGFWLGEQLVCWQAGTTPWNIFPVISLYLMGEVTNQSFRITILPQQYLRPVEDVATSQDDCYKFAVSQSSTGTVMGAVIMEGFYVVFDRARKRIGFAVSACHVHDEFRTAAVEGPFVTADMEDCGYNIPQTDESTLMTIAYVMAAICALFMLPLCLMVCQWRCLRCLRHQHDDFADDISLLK

Compound: CCN(CC)c1ccc2c(-c3ccccc3C(=O)N3CCN(C(=O)CC[C@H](NC(=O)CCNC(=O)[C@H](CCCN=C(N)N)NC(=O)[C@H](CCCN=C(N)N)NC(=O)CO[C@H]4CC[C@@]5(C)[C@@H](CC[C@@H]6[C@@H]5CC[C@]5(C)[C@@H]([C@H](C)CCCC(C)C)CC[C@@H]65)C4)C(=O)NCCC(=O)NCC(=O)N[C@@H](CCC(=O)O)C(=O)N[C@H](C(=O)N[C@@H](CC(N)=O)C(=O)N[C@@H](CC(C)C)[C@@H](O)CC(=O)N[C@H](C(=O)N[C@@H](C)C(=O)N[C@@H](CCC(=O)O)C(=O)N[C@@H](Cc4ccccc4)C(N)=O)C(C)C)C(C)C)CC3)c3ccc(=[N+](CC)CC)cc-3oc2c1 (X4-RR[βAla]E(Piperazinyl(4-RhodamineB))[βAla]GEVN[Sta]VAEF-NH2)
- inhibition [1]: inactive

Compound: CC(C)CCC[C@@H](C)[C@H]1CC[C@H]2[C@@H]3CCC4C[C@@H](OC(=O)C[C@H](NC(=O)CCOCCOCCOCCOCCNC(=O)CCOCCOCCOCCNC(=O)CCOCCOCCOCCOCCNC(=O)CCOCCOCCOCCNC(=O)CCOCCOCCOCCOCCNC(=O)[C@H](Cc5ccccc5)NC(=O)[C@H](CCC(=O)O)NC(=O)[C@H](C)NC(=O)[C@@H](NC(=O)C[C@H](O)[C@H](CC(C)C)NC(=O)[C@H](CC(N)=O)NC(=O)[C@@H](NC(=O)[C@@H](N)CCC(=O)O)C(C)C)C(C)C)C(N)=O)CC[C@]4(C)[C@H]3CC[C@]12C (stereo partly specified) (H-EVN[Sta]VAEF[PEG4][PEG3][PEG4][PEG3][PEG4]D(X1)-NH2)
- inhibition [2]: Active
- inhibition [3]: Active
- Activity [4]: Active
- inhibition [5]: Active
- inhibition [6]: Active
- inhibition [7]: Active
- inhibition [8]: Active
- inhibition [9]: Active
- inhibition [10]: Active
- inhibition [11]: Active
- inhibition [12]: Active

Compound: CC(C)C[C@H](NC(=O)[C@H](CC(N)=O)NC(=O)[C@@H](NC(=O)[C@@H](N)CCC(=O)O)C(C)C)[C@@H](O)CC(=O)N[C@H](C(=O)N[C@@H](C)C(=O)N[C@@H](CCC(=O)O)C(=O)N[C@@H](Cc1ccccc1)C(N)=O)C(C)C (HELM PEPTIDE1{E.V.N.[CC(C)C[C@H](N[*:1])[C@@H](O)CC(=O)[*:2]].V.A.E.F.[am]}$$$$V2.0)
- inhibition [2]: inactive
- inhibition [4]: inactive
- inhibition [13]: inactive
- inhibition [14]: Active

Compound: CC(C)C[C@H](NC(=O)[C@H](CC(N)=O)NC(=O)[C@@H](NC(=O)[C@@H](N)CCC(=O)O)C(C)C)[C@@H](O)CC(=O)N[C@H](C(=O)N[C@@H](C)C(=O)N[C@@H](CCC(=O)O)C(=O)N[C@@H](Cc1ccccc1)C(=O)NCCOCCOCCOCCOCCC(=O)NCCOCCOCCOCCC(=O)NCCOCCOCCOCCOCCC(=O)NCCOCCOCCOCCC(=O)NCCOCCOCCOCCOCCC(N)=O)C(C)C (H-EVN[Sta]VAEF[PEG4][PEG3][PEG4][PEG3][PEG4]-NH2)
- inhibition [1]: inactive

Second part, the compound after the results:

- inhibition [15]: Active
- inhibition [16]: Active
Compound: CCCCCCCCCCCCCCOC(=O)C[C@H](NC(=O)CCOCCOCCOCCOCCNC(=O)CCOCCOCCOCCNC(=O)CCOCCOCCOCCOCCNC(=O)CCOCCOCCOCCNC(=O)CCOCCOCCOCCOCCNC(=O)[C@H](Cc1ccccc1)NC(=O)[C@H](CCC(=O)O)NC(=O)[C@H](C)NC(=O)[C@@H](NC(=O)C[C@H](O)[C@H](CC(C)C)NC(=O)[C@H](CC(N)=O)NC(=O)[C@@H](NC(=O)[C@@H](N)CCC(=O)O)C(C)C)C(C)C)C(N)=O (H-EVN[Sta]VAEF[PEG4][PEG3][PEG4][PEG3][PEG4]D(X2)-NH2)

- inhibition [15]: Active
- inhibition [16]: Active
Compound: CCCCCCCCCCCCCCCCOC(=O)C[C@H](NC(=O)CCOCCOCCOCCOCCNC(=O)CCOCCOCCOCCNC(=O)CCOCCOCCOCCOCCNC(=O)CCOCCOCCOCCNC(=O)CCOCCOCCOCCOCCNC(=O)[C@H](Cc1ccccc1)NC(=O)[C@H](CCC(=O)O)NC(=O)[C@H](C)NC(=O)[C@@H](NC(=O)C[C@H](O)[C@H](CC(C)C)NC(=O)[C@H](CC(N)=O)NC(=O)[C@@H](NC(=O)[C@@H](N)CCC(=O)O)C(C)C)C(C)C)C(N)=O (H-EVN[Sta]VAEF[PEG4][PEG3][PEG4][PEG3][PEG4]D(X3)-NH2)
